Compounds with a hit are over-represented: about 1.7% of the library has one in this group of screens.
STEP block – blocks human striatal-enriched tyrosine phosphatase. inhibition, % at 20 µM. 360,000 compounds, 0.25% hits. AID 588621. recombinant STEP, OMFP fluorogenic substrate, fluorescence;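 active means inhibition at 20 µM, scaled per plate between control wells, above about 37%, limit read from the data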
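Also added – OMFP at 25 µM · Test system – STEP tyrosine phosphatase · Technique – FITC-channel fluorescence of OMFP product · Schedule – 20 min at room temperature, dark · Evaluation – control-normalized % inhibition with plate pattern correction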
Casp6 inh – blocks human caspase-6 cleavage activity; P55212; purified caspase-6, Z-VEID-R110 cleavage fluorescence; inhibition, % at 12.5 µM; 350,000 compounds, 0.53% hits; AID 686996;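 active means mean inhibition across replicates at least about 35%, with every replicate also reaching that limit, limit read from the data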
Target sequence (P55212 24-179 limits assumed): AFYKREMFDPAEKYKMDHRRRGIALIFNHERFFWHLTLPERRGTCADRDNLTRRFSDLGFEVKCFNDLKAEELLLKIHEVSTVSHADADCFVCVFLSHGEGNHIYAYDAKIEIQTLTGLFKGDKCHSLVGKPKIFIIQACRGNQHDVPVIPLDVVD
Target sequence (P55212 194-293 limits assumed): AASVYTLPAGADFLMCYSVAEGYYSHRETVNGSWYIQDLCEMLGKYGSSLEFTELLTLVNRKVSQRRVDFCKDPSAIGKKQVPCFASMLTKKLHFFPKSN
Scp-1 inhibitor – blocks human Scp-1 phosphatase activity; Q9GZU7; Recombinant Scp1, phosphopeptide, malachite green phosphate absorbance; inhibition, % at 20 µM; 340,000 compounds, 0.88% hits; AID 493091;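 active means inhibition above about 50% at 20 µM, limit read from the data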
Target sequence (Q9GZU7 76-261 limits assumed): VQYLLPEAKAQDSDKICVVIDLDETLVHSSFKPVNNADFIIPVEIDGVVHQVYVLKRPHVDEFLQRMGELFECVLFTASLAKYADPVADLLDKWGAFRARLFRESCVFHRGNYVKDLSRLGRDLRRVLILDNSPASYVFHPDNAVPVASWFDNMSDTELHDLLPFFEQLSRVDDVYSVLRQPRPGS
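Test system: SCP-1 catalytic domain; Buffer or medium: Acidic Tris acetate buffer with magnesium and detergent; Also added: Phosphorylated 17-residue peptide substrate; Compound: single 20 µM dose, 1% DMSO; Schedule: enzyme reaction 45 min at room temperature, colour 5 min, stabilisation 30 min; Signal: Phosphate-binding colour reagent, absorbance read at 630 nm.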
SUMO1 PPI mod – alters human SUMO1 binding to SIM partners; inhibition, % at 20 µM; SUMO1 binding to a labelled peptide, TR-FRET, 1 h; P63165; 360,000 compounds, 0.33% hits; in the data active means inhibition above about 37%
DNMT1 block – DNMT1 (human) enzyme inhibition | DNMT1 molecular beacon, Hinp1I cleavage, fluorescence | inhibition (reported as % activation of signal), % at 10 µM | 360,000 compounds, 0.83% hits | AID 588458; in the data active means inhibition above about 50%
LMPTP inh – blocks human LMPTP phosphatase | P24666 | recombinant LMPTP-A, OMFP fluorogenic substrate, fluorescence intensity | inhibition, % at 20 µM | 360,000 compounds, 0.22% hits;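 active means compounds that cut the enzyme signal by at least half of the control window in the single-dose screen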
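Test system: LMPTP-A, protein tyrosine phosphatase of low molecular weight; Input: 0.625 nM enzyme; Incubation: 50 min dark incubation at room temperature; Signal: endpoint fluorescence intensity from OMFP dephosphorylation; Read-out basis: % inhibition versus control wells.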
Scp-1 conf – confirmation of human Scp-1 phosphatase inhibitors; shares compounds with Scp-1 inhibitor; recombinant SCP-1 catalytic domain, phosphate release, malachite green absorbance; inhibition, % at 20 µM; 2,500 compounds, 61% hits; AID 540281
MG interference – interferes with malachite green readout, flagging false Scp-1 hits; shares compounds with Scp-1 inhibitor; Colorimetric interference counterscreen, malachite green absorbance 630 nm; apparent inhibition (interference), % at 20 µM; 2,500 tested, under 10 active;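 further: compounds added after enzyme reaction finished so only phosphate colour detection is probed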
Scp1 DSF – Scp-1 (human) binding by thermal shift | shares compounds with Scp-1 inhibitor | Recombinant SCP1, Sypro Orange thermal shift Tm | thermal shift relative to vanadate control, % at 40 µM | 1,500 compounds, 25% hits;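 active means substances whose mean melting-temperature shift, as a percentage of the reference inhibitor's shift, reaches about 5.3%, limit read from the data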
Numbers stand for hits; – = inactive; · = no result shown.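 How the source made its calls, unless noted: active means inhibition of at least 30% at 20 µM; inactive means the rest.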

SMILES	STEP block	Casp6 inh	Scp-1 inhibitor	SUMO1 PPI mod	DNMT1 block	LMPTP inh	Scp-1 conf	MG interference	others
O=C(NCC1CCCO1)c1ccccc1 (stereo not given)	–	·	–	–	–	–	·	·
CCn1c2ccccc2c2nnc(SCC(=O)c3c(N)n(C)c(=O)n(C)c3=O)nc21	–	–	63	–	–	–	–	–
COc1ccc(Cc2nnc(NC(=O)c3ccc(OC)c(OC)c3)s2)cc1OC	–	–	–	–	–	–	·	·
Cc1ccc(C(=O)Nc2ccc3nccnc3c2)cc1	–	·	–	–	–	–	·	·
CCOC(=O)c1c(-c2ccco2)csc1NC(=O)COC(=O)c1cnccn1	–	–	60	–	–	–	–	–
CCc1noc(C)c1C(=O)N1CCN(S(=O)(=O)c2ccc(C(C)=O)cc2)CC1	–	–	–	–	–	–	·	·
COc1ccc2[nH]c(=O)c(CN(C(=O)c3ccco3)C(C)C)cc2c1	–	–	60	–	–	–	–	–
CC(C)CC#Cc1cnc2c(c1)C(=O)N([C@H](C)CO)C[C@H](C)[C@H](CN(C)C(=O)C1CCCCC1)O2	·	–	·	·	·	·	·	·
Cc1ccc(NC(=O)CN(C)C(=O)c2ccc(S(=O)(=O)N(C)c3ccccc3)cc2)cc1	–	–	54	–	–	–	–	–
CCOC(=O)c1c(NC(=O)COC(=O)c2cnccn2)sc(C(=O)NC)c1C	–	–	–	–	–	–	·	·
O=C(NCCc1ccccc1F)C1CCC(=O)N(Cc2ccccc2F)C1 (stereo not given)	–	–	–	–	–	–	·	·
CC(=O)c1ccc(NC(=O)c2cccc(N3C(=O)c4ccccc4C3=O)c2)cc1	98	·	97	84	–	55	48	–	Scp1 DSF=–
C/C(=N\NC(=O)c1cccc(N/N=C(\C)c2ccco2)c1)c1ccco1	–	–	61	–	–	–	62	–	Scp1 DSF=6.1
O=C(COc1ccc(Cl)cc1Cl)NCc1ccco1	–	·	–	–	–	–	·	·
Cc1ccc(-c2ccc3c(c2)O[C@@H](CN(C)Cc2cccc(C(=O)O)c2)[C@@H](C)CN([C@@H](C)CO)S3(=O)=O)cc1	·	–	·	·	·	·	·	·
COc1ccc(-c2ccc(-c3noc(-c4ccco4)n3)c(OC)n2)cc1	–	·	–	–	–	–	·	·
O=[N+]([O-])c1ccc2cc[nH]c2c1	–	–	61	–	–	–	–	–
COc1ccc(C(=O)c2ccc(OC)c(OC)c2)cc1OC	–	·	–	–	–	–	·	·
COc1ccc(-n2c(SCC(=O)O)nc3sc4c(c3c2=O)CCCC4)cc1	–	–	–	–	–	–	·	·
COc1ccc(S(=O)(=O)N2CCCC2C(=O)NCC(=O)Nc2cccc(Cl)c2C)cc1 (stereo not given)	–	–	–	–	–	–	·	·
O=C(NCc1n[nH]c(=S)n1-c1ccccc1Cl)c1ccc(S(=O)(=O)N2CCCCC2)cc1	–	–	–	–	–	–	·	·
Cc1ccc(-c2nonc2NC(=O)c2ccco2)cc1	–	–	–	–	–	–	·	·
CS(=O)(=O)NCCSCc1ccco1	–	–	98	–	–	–	64	–	Scp1 DSF=–
O=C(O)c1ccccc1C(=O)NCC(O)COCC1CC=CCC1 (stereo not given)	–	·	–	–	–	–	·	·
CCOC(=O)C1=C(c2ccccc2)OC(N)=C(C#N)C1c1ccco1 (stereo not given)	–	·	–	–	–	–	·	·
CNc1ccccc1C(=O)OCC(=O)N1CCN(c2ccc(OC)cc2)CC1	–	–	66	–	–	–	–	–
CCN1/C(=C2\C(=O)N(c3ccccc3)N=C2C)C=Cc2cc(C)ccc21	–	–	58	–	–	–	–	–
